Sampled rows, rich in hits. Any-hit rate of the full collection: about 6.4%.
Rev-RRE block = disrupts HIV-1 Rev binding to RRE RNA; P05866; actives 0.79% (n = 97,000); Rev peptide-RRE RNA binding, FRET; inhibition, % at 8 µM;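 active = inhibition above the screen-wide mean plus 3 SD, cut at about 35% in these data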;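 note: 0% = median DMSO wells and 100% = median Neomycin B control wells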
Target sequence (P05866 whole entry, looked up): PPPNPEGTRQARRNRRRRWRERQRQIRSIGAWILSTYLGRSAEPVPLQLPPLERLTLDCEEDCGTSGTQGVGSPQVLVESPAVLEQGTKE
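Test system: Cy5-tagged RRE RNA duplex with fluorescein-tagged Rev peptide | Read-out: % inhibition of FRET ratio versus controls | Probe or stimulus: Labelled Rev peptide | Incubation: 5 min RNA-compound premix plus 15 min binding step, 25 °C | Technique: FRET fluorescence readout | Benchmarks: DMSO low control, neomycin B high control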
PostGolgi ctrl = inhibits growth of the yeast control strain; efflux-deficient yeast background strain, growth absorbance A615, 16 h; inhibition, % at 10 µM; actives 5% (n = 98,000); AID 738
Plk1 PBD FP = blocks phosphopeptide binding to human Plk1 polo box domain | inhibition, %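 (tested at about 20 µM)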 | P53350 | Plk1 PBD phosphopeptide binding, fluorescence polarization | actives 0.13% (n = 97,000); in the data active = inhibition above about 34%, passing the limit was not always enough
PLK1 inh = PLK1 (human) kinase inhibition; recombinant PLK1 kinase, TR-FRET peptide phosphorylation; actives 0.53% (n = 97,000); inhibition, % at 10 µM; AID 619;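 active = inhibition of 50% or more in the single-concentration screen; inactive = inhibition below 50%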;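 note: 0% = DMSO max control and 100% = H-89 dihydrochloride min control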
EphB4 antag = antagonists of human EphB4-ephrin-B2 interaction; actives 0.15% (n = 97,000); inhibition, % at 7 µM; EphB4 LBD / TNYL-RAW-Alexa532 peptide, fluorescence polarization;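 active = inhibition above the screen-wide mean inhibition plus 3 SD, cut at about 15% in these data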;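 note: 0% = DMSO wells and 100% = excess unlabeled TNYL-RAW peptide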
PostGolgi yeast = growth inhibition of a yeast mutant, post-Golgi transport screen; post-Golgi transport phenotypic cell assay; inhibition, % at 10 µM; actives 0.9% (n = 98,000);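 note: yeast cells grown in 1536-well plates; yeast grown about 18 h at 30C before absorbance read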
* marks the source's active call; other numbers are inactive results; nt = not tested or not shown; [ ] = another dose, or the depositor's remark. Cut-off read from the data, not from the text of the source, unless noted: active = inhibition above about 30%; inactive = the rest.

SMILES	Rev-RRE block	PostGolgi ctrl	Plk1 PBD FP	PLK1 inh	EphB4 antag	PostGolgi yeast
COc1cc(N2CCCC2)c(OC)cc1/C=C(/C#N)c1ccc(F)cc1	95*[fluorescence artefact?]	nt	-132	-28	-1	nt
COc1ccc(C2CC(c3ccccc3)Nc3nc(NC(=O)c4ccco4)nn32)cc1 (centres undefined)	7	-4	9	-2	-3	4
COc1ccc(-n2nnnc2SCC(=O)Nc2ccc3c(c2)OCCO3)cc1OC	4	7	-5	-8	3	4
COC(=O)CCC(=O)Nc1cccc(Br)c1	11	8	-2	-17	3	-2
O=C1S/C(=C\c2ccc(N3CCOCC3)o2)C(=O)N1Cc1c(F)cccc1Cl	121*[fluorescence artefact?]	15	-226	-8	6	-4
Cc1csc(SCC(=O)Nc2sc3c(c2C#N)CCC3)n1	16	32*	16	-3	2	29
Cc1nnc(NC(=O)CCC(=O)NCc2ccco2)s1	6	10	-1	-8	-9	-8
O=c1c2ccccc2c(-c2ccc(Cl)cc2)nn1-c1ccccc1	4	40*	5	-14	5	6
O=C(Nc1nc2c(c(=O)[nH]1)CCCC2)C1CC1	7	6	3	-11	0	1
c1ccc(Nc2nc(N3CCCCC3)nc(N3CCNCC3)n2)cc1	5	15	3	-8	6	1
O=[n+]1cc(-c2cccc3ccccc23)n([O-])c2c1CCC2	13	2	-16	-9	3	12
COCCCn1c(SCc2cccc(C(F)(F)F)c2)nc2cc(OC)c(OC)cc2c1=N	11	42*	-30	-10	-2	15
CC1Oc2ccccc2C=C1/C=C1/SC(N2CCOCC2)=NC1=O (centres undefined)	37*	9	16	7	2	-13
CCN1C=CC2=C(C#N)C(N)C(C#N)(C#N)C(c3ccccc3C(F)(F)F)C2C1 (centres undefined)	58*	nt	-14	6	2	nt
c1ccc(-c2nnc(-c3ccccc3)c(-c3c[nH]c4ccccc34)n2)cc1	9	5	-21	-7	8	-2
Cc1cc(C)cc(Oc2nc(-c3ccccc3)cc(C)c2S(C)(=O)=O)c1	9	45*	3	-18	6	0
COC(=O)c1cc(CN2CCN(c3ccccc3C)CC2)ccc1O	6	33*	19	6	-12	-1
Cc1ccc(N(CC(O)CON=C2c3ccccc3-c3ccccc32)S(C)(=O)=O)cc1 (centres undefined)	15	67*	-3	-10	1	-3
COc1cccc(-n2nnnc2SCC(=O)Nc2ccc3c(c2)OCCO3)c1	-1	31*	21	-5	0	39*
Cc1cc(C2C(C#N)=C(N)Oc3n[nH]c(C)c32)c(C)s1 (centres undefined)	3	1	-15	25	-1	1
Cc1ccc2nc(/C(C#N)=C\c3ccc([N+](=O)[O-])o3)[nH]c2c1	64*[fluorescence artefact?]	99*	-65	-32	-2	103*
Cc1cccc(OCC(=O)Nc2cc(C)on2)c1	5	nt	-6	-9	4	nt
CCOC(=O)N1CCN(C(=O)c2cc3sccc3n2C)CC1	nt	2	nt	nt	nt	-1
Cc1c(C(=O)N2CCN(CCc3ccccc3)CC2)oc2ccccc12	nt	13	nt	nt	nt	7
Cc1nnsc1C(=O)Nc1cccc(Cl)c1Cl	3	nt	0	13	-1	nt
SMILES	Rev-RRE block	PostGolgi ctrl	Plk1 PBD FP	PLK1 inh	EphB4 antag	PostGolgi yeast
Clc1cccc(-c2cc3nc4c(c(N5CCOCC5)n3n2)CCCC4)c1	nt	88*	nt	nt	nt	-1
CCC(c1nnnn1C(C)(C)C)N1CCN(c2cc(Cl)ccc2C)CC1 (centres undefined)	3	28	7	-11	-7	-8
CC1(C)CC(=O)C2=C(C1)Oc1ncn(CCO)c(=N)c1C2c1ccccc1 (centres undefined)	2	31*	-8	0	0	1
CCC(C)(C)n1nnnc1C(c1cccnc1)N1CCN(c2cccc(C(F)(F)F)c2)CC1 (centres undefined)	3	96*	-16	-7	1	86*
CN(C)c1ccc(/C=C/c2cc[n+](C)cc2)cc1	49*[fluorescence artefact?]	2	-83	-43	-4	-6
Cc1ccccc1C(=O)c1c[nH]c(C(=O)NCc2cccs2)c1	4	0	8	-13	1	5
CC(C)Oc1ccc(CNCC2(O)CCOC(C)(C)C2)cc1 (centres undefined)	0	-7	4	-4	0	-2
CC(SCc1ccccc1)C(=O)NN=C1CCN(C)CC1 (centres undefined)	3	0	28	-10	-4	-3
CC(C)CC(c1nnnn1C1CCCCC1)N1CCN(c2ncccn2)CC1 (centres undefined)	-2	84*	0	-1	-1	53*
COc1cccc(-c2nc(N3CCN(c4ccccc4)CC3)c3ccccc3n2)c1O	-4	11	-3	-13	-10	3
Cc1ccc(-c2cc(C(=O)NCCN3CCOCC3)no2)cc1	3	30*	34	-16	-1	-5
CCOC(=O)N1CCC(Nc2c(N3CCN(c4cccc(C(F)(F)F)c4)CC3)c(=O)c2=O)CC1	2	6	-30	-17	1	5
CCCCn1c2nc3ccccc3nc2c2c(=O)n(CCC(C)C)cnc21	12	7	0	0	6	-2
CCOC(=O)N1CCC(n2c(SCC(=O)NCc3ccccc3)nc3ccccc3c2=O)CC1	2	30	15	-9	16*	5
Oc1cccc(-c2nc3ccc4ccccc4c3c3c2CCC3)c1	3	44*	-6	-9	6	55*
Cc1nccc(-c2ccc(-n3cnc4ccccc43)cc2)n1	8	-3	-13	2	8	-10
COc1cc(OC)cc(C(=O)N[C@H](C(=O)NC23CC4CC(CC(C4)C2)C3)C(C)C)c1	8	28	11	-12	0	47*
N#CC(C(=O)CCN1C(=O)C2CC=CCC2C1=O)c1nc2ccccc2[nH]1 (centres undefined)	4	13	-5	-10	-8	-2
CCC(=O)Nc1c(C#N)c2nc3ccccc3nc2n1C1CCCCC1	5	37*	14	-9	-2	2
CS(=O)(=O)N(CC(=O)NC1CCCC1)Cc1ccc(Cl)cc1	-2	1	-18	-11	1	-2
COc1ccc(CNC(=O)Cn2nc(C(F)(F)F)c3c2CCC3)cc1	6	18	-7	-6	-3	-8
CCC1CCCCN1c1nc(-c2cccc(OC)c2O)nc2ccccc12 (centres undefined)	4	41*	-32	-5	8	-3
COC(=O)C1=C(CN2CCc3ccccc32)NC(=O)NC1c1cc(C)ccc1C (centres undefined)	0	32*	5	-8	-1	-10
CN(C)S(=O)(=O)CC12CCC(CC1=O)C2(C)C (centres undefined)	10	3	-20	-14	-1	1

Assay outcomes deposited in PubChem by several laboratories.
